Reference: ChEMBL document CHEMBL1212777, “Novel VIM metallo-beta-lactamase variant from clinical isolates of Enterobacteriaceae from Algeria” (2010)
≈ marks a conversion by molar mass, not a printed value.

What was measured:
Format in all cases: functional
[1] = test system: Escherichia coli; assay: Antimicrobial activity against Escherichia coli C600 2878 transconjugate expressing beta-lactamase VIM-19 by microdilution method in presence of 0.4 mM EDTA
How it was run: (§1)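 Rifampin-resistant E. coli C600 recipient mated with the clinical strain. Transconjugants were selected on agar with rifampin 300 μg/ml plus cefotaxime 0.5 μg/ml. MICs by dilution on Mueller-Hinton agar, inoculum 10^4 CFU per spot, CA-SFM interpretation. Inhibitor at a fixed level: clavulanic acid 2 μg/ml or EDTA 0.4 mM.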

[2] = test system: Klebsiella pneumoniae; assay: Antimicrobial activity against Klebsiella pneumoniae 6828 strain expressing beta-lactamase VIM-19 by microdilution method in presence of 0.4 mM EDTA
How it was run: (§2)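 Clinical isolates from intensive care patients. MICs by dilution on Mueller-Hinton agar, inoculum 10^4 CFU per spot, read after growth and interpreted by CA-SFM guidelines. Where the line names an inhibitor, it was held at a fixed level: clavulanic acid 2 μg/ml, tazobactam 4 μg/ml, or EDTA 0.4 mM.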

[3] = test system: Escherichia coli; assay: Antimicrobial activity against Escherichia coli DH5alpha 2878 transformant expressing beta-lactamase VIM-19 by microdilution method
How it was run: (§3)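 MIC by dilution on Mueller-Hinton agar, inoculum 10^4 CFU per spot, interpreted by CA-SFM guidelines. Inhibitor combinations where tested: clavulanic acid 2 μg/ml, tazobactam 4 μg/ml, EDTA 0.4 mM. Transconjugants came from rifampin-resistant E. coli C600 selected on rifampin 300 μg/ml plus cefotaxime 0.5 μg/ml. Transformants came from electroporation into E. coli DH5α selected on cefotaxime 0.5 μg/ml.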

[4] = test system: Providencia stuartii; assay: Antimicrobial activity against Providencia stuartii 6858 strain expressing beta-lactamase VIM-19 by microdilution method; how it was run: as §2
[5] = test system: Escherichia coli; assay: Antimicrobial activity against Escherichia coli harbouring plasmid BK-CMV expressing beta-lactamase VIM-19 by microdilution method; how it was run: as §3
[6] = test system: Escherichia coli; assay: Antimicrobial activity against Escherichia coli DH5alpha harbouring plasmid BK-VIM-19 expressing beta-lactamase VIM-19 by microdilution method; how it was run: as §3
[7] = test system: Escherichia coli; assay: Antimicrobial activity against Escherichia coli DH5alpha harbouring plasmid BK-VIM-19 expressing beta-lactamase VIM-19 by microdilution method in presence of 0.4 mM EDTA; how it was run: as §3
[8] = test system: Escherichia coli; assay: Antimicrobial activity against Escherichia coli DH5alpha 2878 transformant expressing beta-lactamase VIM-19 by microdilution method in presence of 0.4 mM EDTA; how it was run: as §3
[9] = test system: Escherichia coli; assay: Antimicrobial activity against Escherichia coli C600 2878 transconjugate expressing beta-lactamase VIM-19 by microdilution method; how it was run: as §3
[10] = test system: Escherichia coli; assay: Antimicrobial activity against Escherichia coli 2603 strain expressing beta-lactamase VIM-19 by microdilution method; how it was run: as §2
[11] = test system: Klebsiella pneumoniae; assay: Antimicrobial activity against Klebsiella pneumoniae 2878 strain expressing beta-lactamase VIM-19 […] in presence of 0.4 mM EDTA
[12] = test system: Escherichia coli; assay: Antimicrobial activity against Escherichia coli 138 expressing beta-lactamase VIM-19 by microdilution method; how it was run: as §2
[13] = test system: Providencia stuartii; assay: Antimicrobial activity against Providencia stuartii 6858 strain expressing beta-lactamase VIM-19 by microdilution method in presence of 0.4 mM EDTA; how it was run: as §2
[14] = test system: Klebsiella pneumoniae; assay: Antimicrobial activity against Klebsiella pneumoniae 6828 strain expressing beta-lactamase VIM-19 by microdilution method; how it was run: as §2
[15] = test system: Klebsiella pneumoniae; assay: Antimicrobial activity against Klebsiella pneumoniae 2878 strain expressing beta-lactamase VIM-19 by microdilution method; how it was run: as §2
[16] = test system: Escherichia coli; assay: Antimicrobial activity against Escherichia coli 138 expressing beta-lactamase VIM-19 by microdilution method in presence of 0.4 mM EDTA; how it was run: as §3
[17] = test system: Escherichia coli; assay: Antimicrobial activity against Escherichia coli 2603 strain expressing beta-lactamase VIM-19 by microdilution method in presence of 0.4 mM EDTA; how it was run: as §2
[18] = test system: Escherichia coli; assay: Antimicrobial activity against Escherichia coli harbouring plasmidBK-CMV expressing beta-lactamase VIM-19 […] in presence of 0.4 mM EDTA
[19] = test system: Escherichia coli; assay: Antimicrobial activity against Escherichia coli 138 expressing beta-lactamase VIM-19 by microdilution method in presence of 2 ug/ml clavulanic acid; how it was run: as §2
[20] = test system: Providencia stuartii; assay: Antimicrobial activity against Providencia stuartii 6858 strain expressing beta-lactamase VIM-19 by microdilution method in presence of 2 ug/ml clavulanic acid; how it was run: as §2
[21] = test system: Escherichia coli; assay: Antimicrobial activity against Escherichia coli DH5alpha harbouring plasmid BK-VIM-19 expressing beta-lactamase VIM-19 by microdilution method in presence of 2 ug/ml clavulanic acid; how it was run: as §3
[22] = test system: Escherichia coli; assay: Antimicrobial activity against Escherichia coli C600 2878 transconjugate expressing beta-lactamase VIM-19 by microdilution method in presence of 2 ug/ml clavulanic acid; how it was run: as §1
[23] = test system: Escherichia coli; assay: Antimicrobial activity against Escherichia coli 2603 strain expressing beta-lactamase VIM-19 by microdilution method in presence of 2 ug/ml clavulanic acid; how it was run: as §2
[24] = test system: Klebsiella pneumoniae; assay: Antimicrobial activity against Klebsiella pneumoniae 2878 strain expressing beta-lactamase VIM-19 by microdilution method in presence of 2 ug/ml clavulanic acid; how it was run: as §2
[25] = test system: Escherichia coli; assay: Antimicrobial activity against Escherichia coli DH5alpha 2878 transformant expressing beta-lactamase VIM-19 by microdilution method in presence of 2 ug/ml clavulanic acid; how it was run: as §3
[26] = test system: Klebsiella pneumoniae; assay: Antimicrobial activity against Klebsiella pneumoniae 6828 strain expressing beta-lactamase VIM-19 by microdilution method in presence of 2 ug/ml clavulanic acid; how it was run: as §2
[27] = test system: Escherichia coli; assay: Antimicrobial activity against Escherichia coli harbouring plasmidBK-CMV expressing beta-lactamase VIM-19 […] in presence of 2 ug/ml clavulanic acid

Row | Structure (SMILES) | MIC [1] [µg/mL] | MIC [2] [µg/mL] | MIC [3] [µg/mL] | MIC [4] [µg/mL] | MIC [5] [µg/mL] | MIC [6] [µg/mL] | MIC [7] [µg/mL] | MIC [8] [µg/mL] | MIC [9] [µg/mL] | MIC [10] [µg/mL] | MIC [11] [µg/mL] | MIC [12] [µg/mL] | MIC [13] [µg/mL] | MIC [14] [µg/mL] | MIC [15] [µg/mL] | MIC [16] [µg/mL] | MIC [17] [µg/mL] | MIC [18] [µg/mL] | further results
1 | C[C@@H](O)[C@H]1C(=O)N2C(C(=O)O)=C(S[C@@H]3CN[C@H](C(=O)Nc4cccc(C(=O)O)c4)C3)[C@H](C)[C@H]12 | < 0.12 | < 0.12 | 8 (≈ 16.8 µM) | 32 (≈ 67.3 µM) | < 0.12 | 4 (≈ 8.41 µM) | < 0.12 | < 0.12 | 1 (≈ 2.1 µM) | 16 (≈ 33.6 µM) | 0.25 | 32 (≈ 67.3 µM) | < 0.12 | 16 (≈ 33.6 µM) | 64 (≈ 135 µM) | 0.25 | < 0.12 | < 0.12 | 
2 | CO/N=C(\C(=O)N[C@@H]1C(=O)N2C(C(=O)[O-])=C(C[N+]3(C)CCCC3)CS[C@H]12)c1csc(N)n1 |  |  | 4 (≈ 8.32 µM) | 2 (≈ 4.16 µM) | < 0.12 |  |  |  |  | 4 (≈ 8.32 µM) |  | 64 (≈ 133 µM) |  | 4 (≈ 8.32 µM) | 64 (≈ 133 µM) |  |  |  | 
3 | CC1(C)S[C@@H]2[C@H](NC(=O)[C@H](N)c3ccc(O)cc3)C(=O)N2[C@H]1C(=O)O [AMOXICILLIN] |  |  | > 2050 | > 2050 | 4 (≈ 10.9 µM) | > 2050 |  |  | > 2050 | > 2050 |  | > 2050 |  | > 2050 | > 2050 |  |  |  | MIC [19]: > 2050 µg/mL; MIC [20]: > 2050 µg/mL; MIC [21]: > 2050 µg/mL; MIC [22]: > 2050 µg/mL; MIC [23]: > 2050 µg/mL; MIC [24]: > 2050 µg/mL; MIC [25]: > 2050 µg/mL; MIC [26]: > 2050 µg/mL; MIC [27]: 4 µg/mL
4 | C[C@H]1[C@H](NC(=O)/C(=N\OC(C)(C)C(=O)O)c2csc(N)n2)C(=O)N1S(=O)(=O)O [AZTREONAM] | 4 | 8 | 16 (≈ 36.7 µM) | 2 (≈ 4.59 µM) |  |  |  | 16 |  | 64 (≈ 147 µM) | 16 | 128 (≈ 294 µM) |  | 8 (≈ 18.4 µM) | 16 (≈ 36.7 µM) | 128 | 64 |  | 
5 | CO/N=C(\C(=O)N[C@@H]1C(=O)N2C(C(=O)O)=C(COC(C)=O)CS[C@H]12)c1csc(N)n1 [CEFOTAXIME] | 1 | 4 | 256 (≈ 562 µM) | 128 (≈ 281 µM) | 0.06 (≈ 0.132 µM) | 128 (≈ 281 µM) | 0.06 | 1 | 64 (≈ 141 µM) | 256 (≈ 562 µM) | 4 | 512 (≈ 1120 µM) | 2 | 128 (≈ 281 µM) | 256 (≈ 562 µM) | 32 | 4 | 0.06 | 
6 | CO[C@@]1(NC(=O)Cc2cccs2)C(=O)N2C(C(=O)O)=C(COC(N)=O)CS[C@@H]21 [CEFOXITIN] |  |  | 256 (≈ 599 µM) | 128 (≈ 299 µM) | 4 (≈ 9.36 µM) | 128 (≈ 299 µM) |  |  | 128 (≈ 299 µM) | 512 (≈ 1200 µM) |  | 512 (≈ 1200 µM) |  | 128 (≈ 299 µM) | 512 (≈ 1200 µM) |  |  |  | 
